Experimental data from ChEMBL document CHEMBL4251637, “Picolyl amides of betulinic acid as antitumor agents causing tumor cell apoptosis” (Eur J Med Chem, 2018).
Activity calls are given as the source filed them. The calls are words filed in the database; no cut-off is given here.

Key:
[1] = tested on: G-361; assay: Induction of apoptosis in human G361 cells assessed as effect on p53 protein expression level at 0.5 to 25 uM after 24 hrs by Western blot analysis; format: functional, cell-based
Outline: (§1)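 G-361 cells seeded in 100-mm dishes at 1.5 × 10⁶ cells/mL and stabilized 24 h, then treated 24 h with 0.5–25 µM; DMSO vehicle controls. Lysed in RIPA buffer pH 7.4 and protein measured by Bradford. Run on 10% or 12% SDS-PAGE, blotted to nitrocellulose, probed overnight with primary antibodies, then HRP secondary and chemiluminescence. β-actin loading control, compared with untreated cells; three repeats.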

[2] = tested on: G-361; assay: Effect on total p44/42 level in human G361 cells at 0.5 to 25 uM after 24 hrs by Western blot analysis; format: cell-based; conditions: g-361, 24 h; outline: as §1
[3] = tested on: G-361; assay: Cell cycle arrest in human G361 cells assessed as increase in accumulation at sub-G1 phase at 0.5 to 25 uM after 24 hrs by propidium iodide staining-based flow cytometry; format: functional
Outline: (§2)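 G-361 melanoma cells grown in DMEM with 10% FBS, 2 mM L-glutamine and penicillin-streptomycin at 37 °C, 5% CO2. Cells were seeded and left 24 h, then treated with 0.5, 2.5, 12.5 or 25 µM for 24 h. Trypsinized cells were fixed and stained with 0.1% Triton X-100, 0.2 mg/mL RNase A and 10 µg/mL propidium iodide in PBS. DNA content was read by flow cytometry and phases quantified from histograms; three repeats.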

[4] = tested on: G-361; assay: Induction of apoptosis in human G361 cells assessed as increase in cleaved PARP expression at 0.5 to 25 uM after 24 hrs by Western blot analysis; format: functional, cell-based; outline: as §1
[5] = tested on: G-361; assay: Induction of apoptosis in human G361 cells assessed as effect on Bcl2 expression level at 0.5 to 25 uM after 24 hrs by Western blot analysis; format: functional, cell-based; outline: as §1
[6] = tested on: G-361; assay: Induction of apoptosis in human G361 cells assessed as downregulation of total Rb expression at 12.5 to 25 uM after 24 hrs by Western blot analysis; format: functional, cell-based; outline: as §1
[7] = tested on: G-361; assay: Cytotoxicity against human G361 cells after 72 hrs by calcein-AM dye based fluorescence assay; format: functional, cell-based; conditions: G-361, 72 h
Outline: (§3)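 Cells from ATCC, grown in DMEM with 10% fetal bovine serum, 2 mM L-glutamine and 1% penicillin-streptomycin at 37 °C, 5% CO2, humidified, and passaged by trypsinization two or three times weekly. Compound exposure lasted 72 h and the read-out was IC50 (µM).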

[8] = tested on: CCRF-CEM; assay: Cytotoxicity against human CEM cells after 72 hrs by calcein-AM dye based fluorescence assay; format: functional, cell-based; outline: as §3
[9] = tested on: MCF7; assay: Cytotoxicity against human MCF7 cells after 72 hrs by calcein-AM dye based fluorescence assay; format: functional, cell-based; conditions: MCF7, 72 h; outline: as §3
[10] = tested on: BJ; assay: Cytotoxicity against human BJ cells after 72 hrs by calcein-AM dye based fluorescence assay; format: cell-based; outline: as §3
[11] = tested on: G-361; assay: Induction of apoptosis in human G361 cells assessed as increase in caspase-3/7 activity using Ac-DEVD-AMC as substrate at 25 uM after 24 hrs by fluorescence assay relative to control; format: functional
Outline: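 Treated G-361 cells (0.5–25 µM, 24 h) were extracted on ice in CHAPS/HEPES buffer pH 7.4 with protease inhibitors, and lysates equalized by Bradford protein. Incubated 1 h with Ac-DEVD-AMC in PIPES/DTT buffer pH 7.3; Ac-DEVD-CHO lysates served as negative control. Fluorescence read at 346/442 nm and expressed as fold over untreated control. Three experiments in triplicate; one-way ANOVA.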

[12] = tested on: HeLa; assay: Cytotoxicity against human HeLa cells after 72 hrs by calcein-AM dye based fluorescence assay; format: functional, cell-based; outline: as §3
[13] = Therapeutic index, ratio of IC50 for human BJ cells to IC50 for human G361 cells; format: toxicity; conditions: BJ cells versus G361 cells, read-out: Ratio IC50
Outline: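 Therapeutic index is IC50 in normal BJ fibroblasts divided by IC50 in G-361 melanoma cells. Both IC50 values come from the 72 h cytotoxicity test, with cells grown in DMEM with 10% FBS, 2 mM L-glutamine and antibiotics at 37 °C, 5% CO2.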

[14] = tested on: G-361; assay: Induction of apoptosis in human G361 cells assessed as downregulation of phosphorylated Rb expression at 12.5 to 25 uM after 24 hrs by Western blot analysis; format: functional, cell-based; outline: as §1
[15] = tested on: G-361; assay: Cell cycle arrest in human G361 cells assessed as increase in accumulation at G0/G1 phase at 0.5 to 25 uM after 24 hrs by propidium iodide staining-based flow cytometry; format: functional; outline: as §2
[16] = tested on: G-361; assay: Induction of apoptosis in human G361 cells assessed as effect on Mcl1 expression level at 0.5 to 25 uM after 24 hrs by Western blot analysis; format: functional, cell-based; outline: as §1
[17] = tested on: G-361; assay: Cell cycle arrest in human G361 cells assessed as reduction in accumulation at G2/M phase at 0.5 to 25 uM after 24 hrs by propidium iodide staining-based flow cytometry; format: functional; outline: as §2
[18] = tested on: G-361; assay: Induction of apoptosis in human G361 cells assessed as increase in cleaved caspase-7 expression at 0.5 to 25 uM after 24 hrs by Western blot analysis; format: functional, cell-based; outline: as §1
[19] = molecular target: Mitogen-activated protein kinase; ERK1/ERK2 (Homo sapiens) (UniProt P27361+P28482); assay: Inhibition of ERK1/2 phosphorylation at Thr202/Tyr204 in human G361 cells at 12.5 to 25 uM after 24 hrs by Western blotting analysis relative to control; format: cell-based; outline: as §1
Mitogen-activated protein kinase; ERK1/ERK2 (Homo sapiens), sequence (P27361 whole entry, looked up): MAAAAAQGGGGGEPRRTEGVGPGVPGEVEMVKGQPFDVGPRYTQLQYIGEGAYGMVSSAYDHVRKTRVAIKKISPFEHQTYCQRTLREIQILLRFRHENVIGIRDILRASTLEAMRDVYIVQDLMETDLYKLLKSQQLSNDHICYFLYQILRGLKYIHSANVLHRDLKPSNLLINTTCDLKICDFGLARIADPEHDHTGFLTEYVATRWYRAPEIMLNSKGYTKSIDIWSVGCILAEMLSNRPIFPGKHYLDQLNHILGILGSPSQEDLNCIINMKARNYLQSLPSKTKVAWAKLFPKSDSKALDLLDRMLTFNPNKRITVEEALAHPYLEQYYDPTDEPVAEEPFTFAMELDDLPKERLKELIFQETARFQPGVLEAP
Mitogen-activated protein kinase; ERK1/ERK2 (Homo sapiens), sequence (P28482 whole entry, looked up): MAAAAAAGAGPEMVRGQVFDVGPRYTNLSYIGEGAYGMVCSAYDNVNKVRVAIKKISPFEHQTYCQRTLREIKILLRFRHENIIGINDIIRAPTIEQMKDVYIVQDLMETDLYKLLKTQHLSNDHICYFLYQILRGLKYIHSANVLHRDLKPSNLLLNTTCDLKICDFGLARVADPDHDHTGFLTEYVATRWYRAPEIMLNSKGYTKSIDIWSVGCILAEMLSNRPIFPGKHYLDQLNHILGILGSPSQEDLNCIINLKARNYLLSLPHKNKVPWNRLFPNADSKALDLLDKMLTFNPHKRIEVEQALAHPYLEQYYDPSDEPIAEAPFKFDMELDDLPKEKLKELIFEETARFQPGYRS

| SMILES | Activity [1] | Activity [2] | Activity [3] | Activity [4] | Activity [5] | Activity [6] | IC50 [7] | IC50 [8] | IC50 [9] | IC50 [10] | fold change (FC) [11] | IC50 [12] | selectivity ratio [13] | Activity [14] | Activity [15] | Activity [16] | Activity [17] | Activity [18] | inhibition [19] | Activity [11] |
| --- | --- | --- | --- | --- | --- | --- | --- | --- | --- | --- | --- | --- | --- | --- | --- | --- | --- | --- | --- | --- |
| C=C(C)[C@@H]1CC[C@]2(C(=O)O)CC[C@]3(C)[C@H](CC[C@@H]4[C@@]5(C)CC[C@H](OC(=O)CCC(=O)NCc6ccccn6)C(C)(C)[C@@H]5CC[C@]43C)[C@@H]12 | inactive | Non-Toxic | Active | Active | inactive | Active | 2.4 µM | 6.9 µM | 2.2 µM | 46.2 µM | <=18 | 2.3 µM | 19.3 | Active | Active | inactive | Active | Active | Active |  |
| C=C(C)[C@@H]1CC[C@]2(C(=O)O)CC[C@]3(C)[C@H](CC[C@@H]4[C@@]5(C)CC[C@H](OC(=O)CCC(=O)NCc6cccnc6)C(C)(C)[C@@H]5CC[C@]43C)[C@@H]12 | inactive | Non-Toxic | Active | Active | inactive | Active | 0.5 µM | 6.5 µM | 1.4 µM | 50 µM | 12 | 2.4 µM | 100 | Active | Active | inactive | Active | Active | Active |  |
| C=C(C)[C@@H]1CC[C@]2(C(=O)NCc3ccncc3)CC[C@]3(C)[C@H](CC[C@@H]4[C@@]5(C)CC[C@H](O)C(C)(C)[C@@H]5CC[C@]43C)[C@@H]12 |  |  |  |  |  |  | 11.6 µM | 18.6 µM | 21.1 µM | 11.2 µM |  | 14.8 µM | 1 |  |  |  |  |  |  |  |
| C=C(C)[C@@H]1CC[C@]2(C(=O)NCc3cccnc3)CC[C@]3(C)[C@H](CC[C@@H]4[C@@]5(C)CC[C@H](O)C(C)(C)[C@@H]5CC[C@]43C)[C@@H]12 |  |  |  |  |  |  | 18.1 µM | 25.3 µM | 38.7 µM | 17.5 µM |  | 23.6 µM | 1 |  |  |  |  |  |  |  |
| C=C(C)[C@@H]1CC[C@]2(C(=O)NCc3ccccn3)CC[C@]3(C)[C@H](CC[C@@H]4[C@@]5(C)CC[C@H](O)C(C)(C)[C@@H]5CC[C@]43C)[C@@H]12 |  |  |  |  |  |  | 16.4 µM | 18.6 µM | 27 µM | 15.8 µM |  | 14.7 µM | 1 |  |  |  |  |  |  |  |
| C=C(C)[C@@H]1CC[C@]2(C(=O)O)CC[C@]3(C)[C@H](CC[C@@H]4[C@@]5(C)CC[C@H](OC(=O)CCC(=O)NCc6ccncc6)C(C)(C)[C@@H]5CC[C@]43C)[C@@H]12 |  |  | inactive |  |  |  | 32.1 µM | 22.6 µM | > 50 µM | > 50 µM |  | 40.9 µM |  |  | inactive |  | inactive |  |  | inactive |
